{"data": "Results of several laboratories", "cell line": "HCT-116", "observed": "cell growth or viability", "note": "Each line is one published result; the experiments were not run side by side."}
{"SMILES": "CN1CCc2c(c3ccccc3n2Cc2ccc(C(=O)NO)cc2)C1", "method": "CCK-8", "time": "48 h", "IC50": "12 µM"}
{"SMILES": "O=C(CSc1nc2ccccc2s1)N/N=C/c1ccc(OCC(=O)Nc2ccc([N+](=O)[O-])cc2)cc1", "method": "MTS", "time": "72 h", "IC50": "52.9 µM"}
{"SMILES": "COc1ccc(N(Cc2csc(-c3ccc(Br)cc3)n2)C(=O)CCCCCC(=O)NO)cc1", "method": "MTT", "time": "72 h", "IC50": "2.21 µM"}
{"SMILES": "O=C1Nc2ccccc2C1=Nc1ccccc1I", "method": "MTT", "time": "48 h", "IC50": "31.5 µM"}
{"SMILES": "c1ccc(-c2noc(-c3nn(Cc4ccc5ccccc5c4)c4ccccc34)n2)cc1", "time": "48 h", "IC50": "173 µM"}
{"SMILES": "COc1ccc(N(Cc2csc(-c3ccc(C)cc3)n2)C(=O)CCCCCC(=O)NO)cc1", "method": "MTT", "time": "72 h", "IC50": "1.19 µM"}
{"SMILES": "CC(C)c1ccc(/C=C2\\N=C(SCC(=O)c3ccccc3)N(c3ccccc3)C2=O)cc1", "method": "MTT", "IC50": "83.7 µg/mL"}
{"SMILES": "O=C(CCc1ccc(Cl)cc1)N1C(=O)C(=Nc2ccc(Cl)cc2Br)c2ccccc21", "method": "MTT", "time": "48 h", "IC50": "23.2 µM"}
{"SMILES": "Cc1cc(NS(=O)(=O)c2ccc(NC(=O)/C(C#N)=C/c3ccc(N4CCOCC4)cc3)cc2)no1", "method": "MTT", "time": "48 h", "IC50": "67.8 µM"}
{"SMILES": "O=C1CSC(=Nc2cc(C(F)(F)F)ccc2-c2nnc(N3C(=O)CSC3=Nc3ccc([N+](=O)[O-])cc3)s2)N1c1ccc([N+](=O)[O-])cc1", "method": "MTT", "IC50": "74.4 µM"}
{"SMILES": "CN1CCC(NC2CCc3[nH]c4c(C(N)=O)ccc(-c5ccccc5Cl)c4c3C2)CC1 (centres unmarked)", "time": "96 h", "IC50": "0.00023 µM"}
{"SMILES": "COc1ccc(CNC(=O)Cn2cc(COc3ncnc4[nH]cnc34)nn2)cc1", "method": "MTT", "IC50": "> 100 µM"}
{"SMILES": "O=C1C(=Nc2ccc(Cl)cc2)c2ccccc2N1Cc1ccc([N+](=O)[O-])cc1", "method": "MTT", "time": "48 h", "IC50": "1.75 µM"}
{"SMILES": "CCOC(=O)c1cc(C)n(Cn2cnc3ccccc32)n1", "method": "MTT", "time": "24 h", "IC50": "47.9 µM"}
{"SMILES": "c1ccc(-c2cc(CNc3cccc4cccnc34)on2)cc1", "method": "MTS", "time": "72 h", "IC50": "> 100 µM"}
{"SMILES": "Cc1ccc(CN2C(=O)C(=Nc3c(C(C)C)cccc3C(C)C)c3ccccc32)cc1", "method": "MTT", "time": "48 h", "IC50": "30.9 µM"}
{"SMILES": "Cc1cc2c(C(N)=O)cccc2n1-c1nc2c(c(OCc3ccccc3)n1)CCCN2", "method": "ATP luminescence", "time": "72 h", "IC50": "3.4 µM"}
{"SMILES": "CC(=O)OC[C@H]1O[C@@H](n2cc(Cn3c(C(=O)/C=C/c4ccc(F)cc4)nc4ccccc43)nn2)[C@H](OC(C)=O)[C@@H](OC(C)=O)[C@H]1OC(C)=O", "method": "LDH", "time": "48 h", "IC50": "6.49 µM"}
{"SMILES": "S=C(N/N=C/c1cccc2cc3ccccc3nc12)Nc1ccccc1", "method": "MTT", "time": "48 h", "IC50": "> 50 µM"}
{"SMILES": "O=C1CS/C(=N\\c2ccccc2O)N1c1nnc(-c2ccc(C(F)(F)F)cc2/N=C2\\SCC(=O)N2c2ccccc2O)s1", "method": "MTT", "IC50": "40.5 µM"}
{"SMILES": "O=[N+]([O-])c1cc(I)c(O)c(C=NNc2ccc(C(F)(F)F)cc2)c1", "method": "MTT", "time": "24 h", "IC50": "9.43 µM"}
{"SMILES": "Clc1ccc(Cn2nc(-c3nc(-c4ccccc4)no3)c3ccccc32)c(Cl)c1", "time": "48 h", "IC50": "324 µM"}
{"SMILES": "C#Cc1cccc(Nc2ncnc3cc(OCCOC)c(OCCOC)cc23)c1", "method": "LDH", "time": "48 h", "IC50": "5.14 µM"}
{"SMILES": "O=C1CS/C(=N\\c2cc(C(F)(F)F)ccc2-c2nnc(N3C(=O)CS/C3=N\\c3cccc(Cl)c3)s2)N1c1cccc(Cl)c1", "method": "MTT", "IC50": "57.1 µM"}
{"SMILES": "O=C1/C(=C/c2ccc(O)cc2O)NC(=S)N1c1ccccc1", "method": "MTT", "IC50": "91.3 µg/mL"}
{"SMILES": "c1ccc(-c2cc(CNc3cccc4cccnc34)on2)nc1", "method": "MTS", "time": "72 h", "IC50": "> 100 µM"}
{"SMILES": "O=c1[nH]cc(F)c(=O)[nH]1", "method": "MTT", "time": "72 h", "IC50": "3.09 µM"}
{"SMILES": "Cc1ccc(CN2C(=O)C(=Nc3cccc(Cl)c3)c3ccccc32)cc1", "method": "MTT", "time": "48 h", "IC50": "1.05 µM"}
{"SMILES": "O=[N+]([O-])c1cc(Br)c(O)c(C=NNc2ccc(Cl)cc2)c1", "method": "MTT", "time": "24 h", "IC50": "16.6 µM"}
{"SMILES": "O=c1cc(OCc2cc(-c3ccccn3)no2)c2ccccc2o1", "method": "MTS", "time": "72 h", "IC50": "> 100 µM"}
{"SMILES": "COc1ccc2c(-c3nc(-c4ccccc4)no3)nn(Cc3ccncc3)c2c1", "time": "48 h", "IC50": "10.8 µM"}
{"SMILES": "O=c1[nH]cc(F)c(=O)[nH]1", "method": "MTT", "time": "48 h", "IC50": "17 µM"}
{"SMILES": "O=C1C(=Nc2ccccc2I)c2ccccc2N1Cc1ccc([N+](=O)[O-])cc1", "method": "MTT", "time": "48 h", "IC50": "1.7 µM"}
{"SMILES": "O=C(C=Cc1ccc(OCCCOc2ccc(C=CC(=O)c3cccs3)cc2)cc1)c1cccs1", "method": "MTT", "time": "48 h", "IC50": "120 µM"}
{"SMILES": "O=C1CS/C(=N\\c2cc(C(F)(F)F)ccc2-c2nnc(N3C(=O)CS/C3=N\\c3cc(O)cc(Br)c3)s2)N1c1cc(O)cc(Br)c1", "method": "MTT", "IC50": "78.1 µM"}
{"SMILES": "FC(F)(F)c1ccc(-c2cc(CNc3cccc4cccnc34)on2)cc1", "method": "MTS", "time": "72 h", "IC50": "> 100 µM"}
{"SMILES": "O=[N+]([O-])c1cc(I)c(O)c(C=NNc2ccc(Cl)cc2)c1", "method": "MTT", "time": "24 h", "IC50": "13.9 µM"}
{"SMILES": "Cc1cc2c(C(N)=O)cncc2n1-c1nc2c(c(NCc3ccccc3)n1)CCCN2", "method": "ATP luminescence", "time": "72 h", "IC50": "1.2 µM"}
{"SMILES": "CC(=O)OC[C@H]1O[C@@H](n2cc(Cn3c(C(C)=O)nc4ccccc43)nn2)[C@H](OC(C)=O)[C@@H](OC(C)=O)[C@H]1OC(C)=O", "method": "LDH", "time": "48 h", "IC50": "6.49 µM"}
{"SMILES": "Cc1cc(C)n(Cn2ccnc2)n1", "method": "MTT", "time": "24 h", "IC50": "21.3 µM"}
{"SMILES": "O=[N+]([O-])c1cc(Br)c(O)c(C=NNc2ccccc2)c1", "method": "MTT", "time": "24 h", "IC50": "11.7 µM"}
{"SMILES": "CONC(=O)c1cccc2c1cc(C)n2-c1nc2c(c(NCc3ccccc3)n1)CCCN2", "method": "ATP luminescence", "time": "72 h", "IC50": "0.7 µM"}
{"SMILES": "Clc1ccc(Cn2nc(-c3ncc(-c4ccccc4)s3)c3ccccc32)c(Cl)c1", "time": "48 h", "IC50": "404 µM"}
{"SMILES": "O=C1/C(=C/c2ccc3ccccc3c2O)NC(=S)N1c1ccccc1", "method": "MTT", "IC50": "7.25 µg/mL"}
{"SMILES": "C=CCN1C(=O)C(=Nc2cccc(C)c2)c2ccccc21", "method": "MTT", "time": "48 h", "IC50": "> 100 µM"}
{"SMILES": "CCCNC(=S)N/N=C/c1cccc2cc3ccccc3nc12", "method": "MTT", "time": "48 h", "IC50": "43.3 µM"}
{"SMILES": "O=C1Nc2ccccc2C1=Nc1cccc(Cl)c1", "method": "MTT", "time": "48 h", "IC50": "> 100 µM"}
{"SMILES": "COc1cc([C@@H]2c3cc4c(cc3[C@@H](O[C@@H]3O[C@@H]5CO[C@@H](C)O[C@H]5[C@H](O)[C@H]3O)[C@H]3COC(=O)[C@H]23)OCO4)cc(OC)c1O", "method": "SRB", "time": "72 h", "IC50": "2.4 µM"}
{"SMILES": "N#Cc1ccc(-c2cc(CNc3cccc4cccnc34)on2)cc1", "method": "MTS", "time": "72 h", "IC50": "> 100 µM"}
{"SMILES": "Fc1ccc2c(-c3ncc(-c4ccccc4)o3)nn(Cc3ccccc3)c2c1", "time": "48 h", "IC50": "82.6 µM"}
{"SMILES": "COc1cccc(N=C2SCC(=O)N2c2nnc(-c3ccc(C(F)(F)F)cc3N=C3SCC(=O)N3c3cccc(OC)c3)s2)c1", "method": "MTT", "IC50": "71.4 µM"}
{"SMILES": "Cc1cc2c(C(N)=O)cccc2n1-c1nc2c(c(NCc3ccccn3)n1)CCCN2", "method": "ATP luminescence", "time": "72 h", "IC50": "0.8 µM"}
{"SMILES": "COc1cccc(NC(=S)N/N=C/c2cccc3cc4ccccc4nc23)c1", "method": "MTT", "time": "48 h", "IC50": "49.6 µM"}
{"SMILES": "COC(=O)c1ccc2c(c1)NC(=O)/C2=C(\\Nc1ccc(N(C)C(=O)CN2CCN(C)CC2)cc1)c1ccccc1", "method": "MTT", "time": "24 h", "IC50": "1.88 µM"}
{"SMILES": "O=C(C=Cc1cccs1)c1ccc(OCCCOc2ccc(C(=O)C=Cc3cccs3)cc2)cc1", "method": "MTT", "time": "48 h", "IC50": "30.7 µM"}
{"SMILES": "O=P1(c2ccccc2)CCCCC1", "method": "MTT", "time": "72 h", "IC50": "> 100 µM"}
